Results as given in ChEMBL document CHEMBL3097989, “Antimicrobial activity of de novo designed cationic peptides against multi-resistant clinical isolates” (Eur J Med Chem, 2014).
Where a SMILES comes first, the peptide text is derived from it.

Experiments:
Type in all cases: functional
Escherichia coli [1] = test: Antibacterial activity against Escherichia coli PCOS15 clinical isolate expressing blaPER-2 and blaTEM-1 gene by microdilution test
Outline: (§1)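 MIC by standard broth microdilution following CLSI recommendations, in Mueller Hinton broth supplemented with Ca²⁺ (20-25mg/L) and Mg²⁺ (10-12.5mg/L); peptides tested against a panel of multi-resistant clinical isolates plus ATCC reference strains.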

Enterococcus faecium [2] = test: Antibacterial activity against Enterococcus faecium PZAP95 by microdilution test; outline: as §1
Staphylococcus aureus [3] = test: Antibacterial activity against Staphylococcus aureus P28 clinical isolate expressing ermA gene by microdilution test
Outline: (§2)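 MIC by standard broth microdilution following CLSI recommendations, in Mueller Hinton broth supplemented with Ca²⁺ (20-25 mg/L) and Mg²⁺ (10-12.5 mg/L); ATCC reference strains included in the panel.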

Acinetobacter sp. [4] = test: Antibacterial activity against Acinetobacter sp. M7489 clinical isolate expressing blaOXA-51 and blaTEM gene by microdilution test; outline: as §1
Pseudomonas aeruginosa [5] = test: Antibacterial activity against Pseudomonas aeruginosa M5470 by microdilution test; outline: as §2
Staphylococcus aureus [6] = test: Antibacterial activity against Staphylococcus aureus M6276 clinical isolate expressing ermA and lnuA gene by microdilution test; outline: as §2
Staphylococcus hominis = test: Antibacterial activity against Staphylococcus hominis M2973 clinical isolate expressing mecA gene by microdilution test; outline: as §2
Enterococcus gallinarum [7] = test: Antibacterial activity against Enterococcus gallinarum M2723 clinical isolate expressing vanC1 and vanA gene by microdilution test; outline: as §1
Staphylococcus warneri = test: Antibacterial activity against Staphylococcus warneri M6823 clinical isolate expressing mecA gene by microdilution test; outline: as §2
Pseudomonas aeruginosa [8] = test: Antibacterial activity against Pseudomonas aeruginosa M7907 clinical isolate expressing blaPER gene by microdilution test; outline: as §2
Klebsiella pneumoniae [9] = test: Antibacterial activity against Klebsiella pneumoniae M9170 clinical isolate expressing blaOXA-GIII gene by microdilution test; outline: as §1
Enterococcus faecalis [10] = test: Antibacterial activity against Enterococcus faecalis ATCC 29212 by microdilution test; outline: as §1
Enterococcus faecalis [11] = test: Antibacterial activity against Enterococcus faecalis M4449 clinical isolate expressing vanA gene by microdilution test; outline: as §1
Klebsiella pneumoniae [12] = test: Antibacterial activity against Klebsiella pneumoniae M9140 clinical isolate expressing blaCIT gene by microdilution test; outline: as §1
Klebsiella pneumoniae [13] = test: Antibacterial activity against Klebsiella pneumoniae PFAV3 by microdilution test; outline: as §1
Acinetobacter sp. [14] = test: Antibacterial activity against Acinetobacter sp. M7978 clinical isolate expressing blaIMP-1 gene by microdilution test; outline: as §1
Pseudomonas aeruginosa [15] = test: Antibacterial activity against Pseudomonas aeruginosa M5109 clinical isolate expressing blaVIM and blaGES-1 gene by microdilution test; outline: as §2
Staphylococcus aureus [16] = test: Antibacterial activity against Staphylococcus aureus M6820 clinical isolate expressing mecA gene by microdilution test; outline: as §2
Pseudomonas aeruginosa [17] = test: Antibacterial activity against Pseudomonas aeruginosa ATCC 27853 by microdilution test; outline: as §1
Acinetobacter sp. [18] = test: Antibacterial activity against Acinetobacter sp. M9665 clinical isolate expressing blaOXA-51 gene by microdilution test; outline: as §1
Acinetobacter sp. [19] = test: Antibacterial activity against Acinetobacter sp. M9013 clinical isolate expressing blaOXA-51 and blaIMP gene by microdilution test; outline: as §1
Escherichia coli [20] = test: Antibacterial activity against Escherichia coli M9884 by microdilution test; outline: as §1
Staphylococcus aureus [21] = test: Antibacterial activity against Staphylococcus aureus P33 clinical isolate expressing msrA gene by microdilution test; outline: as §2
Pseudomonas aeruginosa [22] = test: Antibacterial activity against Pseudomonas aeruginosa M7728 clinical isolate expressing blaIMP gene by microdilution test; outline: as §2
Klebsiella pneumoniae [23] = test: Antibacterial activity against Klebsiella pneumoniae M7647 clinical isolate expressing blaVIM, blaCTX-M-2, blaTEM-1 and blaSHV-1 gene by microdilution test; outline: as §1
[24] = test system: Staphylococcus epidermidis; test: Antibacterial activity against Staphylococcus epidermidis M2921 clinical isolate expressing mecA gene by microdilution test; outline: as §2
Escherichia coli [25] = test: Antibacterial activity against Escherichia coli PLCA1 clinical isolate expressing blaCTX-M-2 and blaTEM-1 gene by microdilution test; outline: as §1
Pseudomonas aeruginosa [26] = test: Antibacterial activity against Pseudomonas aeruginosa M11005 clinical isolate expressing blaKPC-2 gene by microdilution test; outline: as §1
Klebsiella pneumoniae [27] = test: Antibacterial activity against Klebsiella pneumoniae M11245 clinical isolate expressing blaKPC-2 and blaPER-2 gene by microdilution test; outline: as §1
Staphylococcus aureus [28] = test: Antibacterial activity against Staphylococcus aureus P239 clinical isolate expressing ermC gene by microdilution test; outline: as §2
Escherichia coli [29] = test: Antibacterial activity against Escherichia coli M5306 clinical isolate expressing blaPER-2, blaCTX-M-2 and blaTEM-1 gene by microdilution test; outline: as §1
Escherichia coli [30] = test: Antibacterial activity against Escherichia coli PNEU23 clinical isolate expressing blaOXA-GIII and blaTEM-1 gene by microdilution test; outline: as §1
Enterococcus gallinarum [31] = test: Antibacterial activity against Enterococcus gallinarum M2685 clinical isolate expressing vanC1 and vanA gene by microdilution test; outline: as §1
Enterococcus faecium [32] = test: Antibacterial activity against Enterococcus faecium M6261 by microdilution test; outline: as §1

| Compound | MIC90 (Escherichia coli [1]) [µg/mL] | MIC90 (Enterococcus faecium [2]) [µg/mL] | MIC90 (Staphylococcus aureus [3]) [µg/mL] | MIC90 (Acinetobacter sp. [4]) [µg/mL] | MIC90 (Pseudomonas aeruginosa [5]) [µg/mL] | MIC90 (Staphylococcus aureus [6]) [µg/mL] | MIC90 (Staphylococcus hominis) [µg/mL] | MIC90 (Enterococcus gallinarum [7]) [µg/mL] | MIC90 (Staphylococcus warneri) [µg/mL] | MIC90 (Pseudomonas aeruginosa [8]) [µg/mL] | MIC90 (Klebsiella pneumoniae [9]) [µg/mL] | MIC90 (Enterococcus faecalis [10]) [µg/mL] | MIC90 (Enterococcus faecalis [11]) [µg/mL] | MIC90 (Klebsiella pneumoniae [12]) [µg/mL] | MIC90 (Klebsiella pneumoniae [13]) [µg/mL] | MIC90 (Acinetobacter sp. [14]) [µg/mL] | MIC90 (Pseudomonas aeruginosa [15]) [µg/mL] | MIC90 (Staphylococcus aureus [16]) [µg/mL] | MIC90 (Pseudomonas aeruginosa [17]) [µg/mL] | MIC90 (Acinetobacter sp. [18]) [µg/mL] | other results |
| --- | --- | --- | --- | --- | --- | --- | --- | --- | --- | --- | --- | --- | --- | --- | --- | --- | --- | --- | --- | --- | --- |
| H-WPKWWKWKRRWGRKKAKKRRG-NH2 | 128 | 32 | 32 | 64 | 128 | 16 | 4 | 32 | 8 | 128 | > 1020 | 64 | 128 | 1020 | 1020 | 64 | 128 | 64 | 64 | 128 | MIC90 (Acinetobacter sp. [19]): 32 µg/mL; MIC90 (Escherichia coli [20]): 128 µg/mL; MIC90 (Staphylococcus aureus [21]): 32 µg/mL; MIC90 (Pseudomonas aeruginosa [22]): 128 µg/mL; MIC90 (Klebsiella pneumoniae [23]): > 1020 µg/mL; MIC90 [24]: 8 µg/mL; MIC90 (Escherichia coli [25]): 128 µg/mL; MIC90 (Pseudomonas aeruginosa [26]): 64 µg/mL; MIC90 (Klebsiella pneumoniae [27]): 1020 µg/mL; MIC90 (Staphylococcus aureus [28]): 32 µg/mL; MIC90 (Escherichia coli [29]): 256 µg/mL; MIC90 (Escherichia coli [30]): 128 µg/mL; MIC90 (Enterococcus gallinarum [31]): 16 µg/mL; MIC90 (Enterococcus faecium [32]): 32 µg/mL |
| CC[C@H](C)[C@H](N)C(=O)N[C@@H](CC(C)C)C(=O)N[C@@H](CCCNC(=N)N)C(=O)N[C@@H](Cc1c[nH]c2ccccc12)C(=O)N1CCC[C@H]1C(=O)N[C@@H](Cc1c[nH]c2ccccc12)C(=O)N[C@@H](Cc1c[nH]c2ccccc12)C(=O)N1CCC[C@H]1C(=O)N[C@@H](Cc1c[nH]c2ccccc12)C(=O)N[C@@H](CCCNC(=N)N)C(=O)N[C@@H](CCCNC(=N)N)C(=O)N[C@@H](CCCCN)C(N)=O.Cl.Cl.Cl.Cl.Cl [OMIGANAN PENTAHYDROCHLORIDE] (H-ILRWPWWPWRRK-NH2) | 64 | 16 | 32 | 8 | 512 | 32 | 4 | 16 | 8 | 128 | 128 | 128 | 128 | 64 | 128 | 16 | 256 | 128 | 256 | 4 | MIC90 (Acinetobacter sp. [19]): 32 µg/mL; MIC90 (Escherichia coli [20]): 64 µg/mL; MIC90 (Staphylococcus aureus [21]): 32 µg/mL; MIC90 (Pseudomonas aeruginosa [22]): 512 µg/mL; MIC90 (Klebsiella pneumoniae [23]): 1020 µg/mL; MIC90 [24]: 8 µg/mL; MIC90 (Escherichia coli [25]): 64 µg/mL; MIC90 (Pseudomonas aeruginosa [26]): 512 µg/mL; MIC90 (Klebsiella pneumoniae [27]): 32 µg/mL; MIC90 (Staphylococcus aureus [28]): 32 µg/mL; MIC90 (Escherichia coli [29]): 64 µg/mL; MIC90 (Escherichia coli [30]): 32 µg/mL; MIC90 (Enterococcus gallinarum [31]): 16 µg/mL; MIC90 (Enterococcus faecium [32]): 16 µg/mL |
| H-GLLKKWLKKWKEFKRIVGY-NH2 | 64 | 16 | 64 | 16 | 64 | 128 | 4 | 32 | 8 | 64 | 32 | 128 | 128 | 32 | 128 | 8 | 64 | 128 | 64 | 32 | MIC90 (Acinetobacter sp. [19]): 8 µg/mL; MIC90 (Escherichia coli [20]): 32 µg/mL; MIC90 (Staphylococcus aureus [21]): 128 µg/mL; MIC90 (Pseudomonas aeruginosa [22]): 64 µg/mL; MIC90 (Klebsiella pneumoniae [23]): 32 µg/mL; MIC90 [24]: 8 µg/mL; MIC90 (Escherichia coli [25]): 64 µg/mL; MIC90 (Pseudomonas aeruginosa [26]): 64 µg/mL; MIC90 (Klebsiella pneumoniae [27]): 16 µg/mL; MIC90 (Staphylococcus aureus [28]): 64 µg/mL; MIC90 (Escherichia coli [29]): 4 µg/mL; MIC90 (Escherichia coli [30]): 32 µg/mL; MIC90 (Enterococcus gallinarum [31]): 16 µg/mL; MIC90 (Enterococcus faecium [32]): 16 µg/mL |
| H-RIVQRIKKWLLKWKKLGY-NH2 | 64 | 16 | 64 | 64 | 64 | 64 | 4 | 16 | 8 | 64 | 64 | 128 | 128 | 32 | 128 | 64 | 64 | 64 | 64 | 128 | MIC90 (Acinetobacter sp. [19]): 32 µg/mL; MIC90 (Escherichia coli [20]): 32 µg/mL; MIC90 (Staphylococcus aureus [21]): 64 µg/mL; MIC90 (Pseudomonas aeruginosa [22]): 64 µg/mL; MIC90 (Klebsiella pneumoniae [23]): 32 µg/mL; MIC90 [24]: 8 µg/mL; MIC90 (Escherichia coli [25]): 64 µg/mL; MIC90 (Pseudomonas aeruginosa [26]): 128 µg/mL; MIC90 (Klebsiella pneumoniae [27]): 8 µg/mL; MIC90 (Staphylococcus aureus [28]): 64 µg/mL; MIC90 (Escherichia coli [29]): 64 µg/mL; MIC90 (Escherichia coli [30]): 32 µg/mL; MIC90 (Enterococcus gallinarum [31]): 16 µg/mL; MIC90 (Enterococcus faecium [32]): 16 µg/mL |
